The source of these data is ChEMBL document CHEMBL4049421, “Design, Synthesis, and Pharmacological Characterization of N-(4-(2 (6,7-Dimethoxy-3,4-dihydroisoquinolin-2(1H)yl)ethyl)phenyl)quinazolin-4-amine Derivatives: Novel Inhibitors Reversing P-Glycoprotein-Mediated Multidrug Resistance” (J Med Chem, 2017).

Calls of active or inactive are those of the source. The calls are words filed in the database; no cut-off is given here.

The test system of data set [1] is Rattus norvegicus. The data set can be described thus: AUC(0 to infinity) in Sprague-Dawley rat plasma at 10 mg/kg, po measured after 24 hrs by LC-MS/MS analysis. Type of data set: ADME, organism-based. Set-up: dose 10 mg/kg, route oral, time infinity. The following applies: in vivo. The procedure, abridged: (§1)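 Male Sprague-Dawley rats, n = 3 per group, given drug in Tween-80/ethanol/saline (5:10:85, v/v) at 10 mg/kg p.o. or 5 mg/kg i.v. Retro-orbital blood was taken at 5 min to 24 h, and plasma separated at 900g. Samples were spiked with internal standard, methanol-precipitated and quantified by LC-MS/MS. F = (AUCpo/AUCiv)×(dose iv/dose po)×100%.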

A short description of data set [2]: Oral bioavailability in Sprague-Dawley rat plasma at 10 mg/kg measured after 24 hrs by LC-MS/MS analysis. Type of data set: ADME, organism-based. The procedure, abridged: as §1
Data set [3] in a line: Cytotoxicity against human K562/A02 cells assessed as cell viability at 1.0 uM after 48 hrs by MTT assay (reference value: >99%). Type of data set: cell-based. The following applies: read-out: Activity. For orientation: Formazan colour is commonly taken as a measure of viable cells.
In data set [4] the test system is Rattus norvegicus. The data set can be described thus: AUC(0 to infinity) in Sprague-Dawley rat plasma at 5 mg/kg, iv measured after 24 hrs by LC-MS/MS analysis. Type of data set: ADME, organism-based. Set-up: dose 5 mg/kg, time infinity, route intravenous. The following applies: in vivo. The procedure, abridged:
as §1

A further data set concerns HUVEC. The data set can be described thus: Cytotoxicity against HUVEC assessed as reduction in cell viability after 48 hrs by MTT assay. Type of data set: cell-based. The following applies: Homo sapiens. The procedure, abridged: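 MTT assay on HUVEC, K562 or K562/A02 cells seeded at 1×10^4 cells per well, using serial compound concentrations. Formazan was dissolved in DMSO and read at 490 nm. IC50 was obtained from log dose–response curves, mean ± SD of three independent tests.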

The subject of data set [5] is K562/A02. The data set can be described thus: Potentiation of cyclophosphamide-induced cytotoxicity against human K562/A02 cells at 1.0 uM after 48 hrs by MTT assay. Type of data set: functional, cell-based. The procedure, abridged:
(§2)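 K562/A02 cells were exposed for 48 h to DNR, PTX, VLB or CTX at 0, 0.313–20 μM, with or without modulator at 1.0 μM. Viability was measured by MTT at 490 nm, mean ± SD of three independent tests.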

Data set [6] is described as follows: Plasma clearance in Sprague-Dawley rat at 5 mg/kg, iv measured after 24 hrs by LC-MS/MS analysis. Type of data set: ADME, organism-based. The procedure, abridged: as §1
The species entered for data set [7] is Homo sapiens. The data set can be described thus: Inhibition of P-gp in human K562/A02 cells assessed as potentiation of daunorubicin-induced cytotoxicity at 1.0 uM after 48 hrs by MTT assay. Type of data set: cell-based. The procedure, abridged: as §2
The species named for data set [8] is Homo sapiens. The data set can be described thus: Inhibition of ATPase activity in human P-gp membrane fraction at 0.5 uM in presence of ATP after 1 hr by luciferase […]. Type of data set: cell membranes. The procedure, abridged: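 Human P-gp membrane fraction (~25 μg) was incubated with compound at 0.5, 5.0 or 50.0 μM in 0.5% DMSO, with a 100 μM sodium vanadate reference. Reaction was started with 5.0 mM MgATP, 1 h at 37 °C. Remaining ATP was read by luciferase luminescence after 20 min at room temperature, relative to vanadate. n = 3.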
On the technique in general: A reporter such as luciferase makes a cellular process visible.

In data set [9] the test system is Rattus norvegicus. Kind of data set: Effect on plasma clearance of doxorubicin in Sprague-Dawley rat at 5 mg/kg, iv co-administered with doxorubicin measured after 8 hrs by LC-MS/MS analysis. Type of data set: ADME, organism-based. The following applies: in vivo. The procedure, abridged:
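Male SD rats received DOX 10 mg/kg i.v. alone or with modulator 5 mg/kg i.v. Orbital blood was taken at 5 min to 8 h. Plasma DOX was measured by LC-MS/MS with DNR (0.5 μg/mL) as internal standard. Mean ± SD, n = 3.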

The subject of data set [10] is K562/A02. The data set can be described thus: Effect on ABCB1 expression in human K562/A02 cells at 0.1 uM to 2.0 uM after 72 hrs by Western blot analysis. Type of data set: functional, cell-based. The procedure, abridged: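 K562/A02 cells were treated 72 h with compound at 0.1, 0.5 or 2.0 μM and lysed in RIPA/PMSF. Lysate (100 μg) was run on gradient SDS-PAGE and probed with anti-ABCB1, with β-tubulin loading control and ECL detection. Expression is given as the ABCB1/β-tubulin band-intensity ratio.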

The species named for data set [11] is Homo sapiens. The data set can be described thus: Inhibition of P-gp in human K562/A02 cells assessed as potentiation of doxorubicin-induced cytotoxicity at 1 uM preincubated for 24 hrs followed by compound washout for 24 hrs and subsequent doxorubicin addition measured after 48 hrs by MTT assay. Type of data set: cell-based. The procedure, abridged:
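K562/A02 cells (1×10^4 cells per well) were preincubated 24 h with modulator (1.0 μM or 5.0 μM) or PBS. Cells were washed 0 or 3 times with medium and held for 0, 6, 12 or 24 h. A DOX concentration series was then added for 48 h, and viability was read by MTT. Triplicate determinations.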

For data set [12], the species on record is Homo sapiens. The data set can be described thus: Inhibition of P-gp mediated efflux in human K562/A02 cells assessed as intracellular Rh123 accumulation at 1.0 uM measure up to 90 mins by flow cytometric analysis. Type of data set: cell-based. The procedure, abridged:
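K562/A02 cells were loaded with 5 μM Rh123 for 90 min at 37 °C and washed three times. They were then incubated with or without modulator at 37 °C for 5, 10, 25, 30, 60 and 90 min. Retained Rh123 MFI per 10000 cells was measured by flow cytometry. 0.1% DMSO negative control, n = 3.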
(In general: In flow cytometry, cells or beads pass a laser one at a time.)

Data set [13] relates to Rattus norvegicus. Kind of data set: AUC(0 to 24 hrs) in Sprague-Dawley rat plasma at 10 mg/kg, po measured after 24 hrs by LC-MS/MS analysis. Type of data set: ADME, organism-based. The note with it: in vivo. Set-up: dose 10 mg/kg, time < 24 hr, route oral. The procedure, abridged: as §1
The subject of data set [14] is Rattus norvegicus. The data set can be described thus: AUC(0 to 24 hrs) in Sprague-Dawley rat plasma at 5 mg/kg, iv measured after 24 hrs by LC-MS/MS analysis. Also noted: dose 5 mg/kg, time < 24 hr, route intravenous. Type of data set: ADME, organism-based. The following applies: in vivo. The procedure, abridged:
as §1

Regarding `COc1cc2c(cc1OC)CN(CCc1ccc(Nc3nc(-c4ccncc4)nc4ccccc34)cc1)CC2`, the AUC (in general, concentration integrated over time) with Rattus norvegicus [1] worked out at 3340 ng·h/mL; with Rattus norvegicus [4] it was 1750 ng·h/mL; in the data set on Rattus norvegicus [13] it was 3130 ng·h/mL; in the data set on Rattus norvegicus [14], 1660 ng·h/mL. For the same molecule, in data set [2], the bioavailability (commonly the share of a dose that reaches the circulation, judged against a reference dose that is usually intravenous) is 95.3%. Further, in [3], the viability at 48 h, 1 µM was > 99%. Also, in the data set with HUVEC, the IC50 (commonly the concentration that gives 50% inhibition) is 73.6 µM. For the same molecule, the outcome in the data set with K562/A02 [5] and in the data set on K562/A02 [10] was inactive. Further, the clearance (as a rule, a measure of how efficiently the substance is removed, as volume per time) in [6] worked out at 47.8 mL/min/kg. The inhibition entry in the data set filed under Homo sapiens [7], in the data set filed under Homo sapiens [8], in the data set filed under Homo sapiens [11] and in the data set filed under Homo sapiens [12] was “Active” in each case. For the same molecule, the Activity entry in the data set with Rattus norvegicus [9] is “Non-Toxic”.
